For experiment [1], the target named is D(2) dopamine receptor (Rattus norvegicus, UniProt P61169). Description: Displacement of [3H]spiperone from dopamine D2 receptor of rat striatal membranes. The experiment is classed as cell membranes, Membrane. Summed up:
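Rat striatal membranes (0.3–1.0 mg protein/mL) were incubated with 0.1 nM [3H]spiperone in Tris-HCl buffer (pH 7.1) containing 120 mmol/L NaCl, 5 mmol/L KCl, 1 mmol/L CaCl2, 1 mmol/L MgCl2 and 0.1% ascorbic acid, at 37 °C for 15 min. Bound ligand was separated by filtration with three ice-cold washes. Nonspecific binding was defined with 1 mmol/L (+)-butaclamol. IC50 (50% inhibition of binding) came from 5–10 concentrations, each in triplicate.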

For experiment [2], the target named is T1, 5-hydroxytryptamine receptor 1A (Rattus norvegicus, UniProt P19327).
T1 sequence (P19327 whole entry): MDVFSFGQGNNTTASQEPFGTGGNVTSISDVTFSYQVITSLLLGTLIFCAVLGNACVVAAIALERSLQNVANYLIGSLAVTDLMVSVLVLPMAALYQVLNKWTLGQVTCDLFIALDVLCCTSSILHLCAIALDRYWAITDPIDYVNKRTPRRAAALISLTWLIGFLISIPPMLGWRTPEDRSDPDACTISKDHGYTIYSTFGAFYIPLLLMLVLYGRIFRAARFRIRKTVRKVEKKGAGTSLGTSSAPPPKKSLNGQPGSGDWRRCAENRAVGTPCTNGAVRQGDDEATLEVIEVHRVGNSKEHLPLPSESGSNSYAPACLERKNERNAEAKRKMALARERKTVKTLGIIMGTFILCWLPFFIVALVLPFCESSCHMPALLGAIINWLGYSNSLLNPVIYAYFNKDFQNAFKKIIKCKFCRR
Description: Inhibition of 8-OH DPAT bindign to rat hydroxytryptamine 1A receptor in hippocampal membranes.

pIC50: −log10 of the molar value.

Sequence of D(2) dopamine receptor (P61169 whole entry): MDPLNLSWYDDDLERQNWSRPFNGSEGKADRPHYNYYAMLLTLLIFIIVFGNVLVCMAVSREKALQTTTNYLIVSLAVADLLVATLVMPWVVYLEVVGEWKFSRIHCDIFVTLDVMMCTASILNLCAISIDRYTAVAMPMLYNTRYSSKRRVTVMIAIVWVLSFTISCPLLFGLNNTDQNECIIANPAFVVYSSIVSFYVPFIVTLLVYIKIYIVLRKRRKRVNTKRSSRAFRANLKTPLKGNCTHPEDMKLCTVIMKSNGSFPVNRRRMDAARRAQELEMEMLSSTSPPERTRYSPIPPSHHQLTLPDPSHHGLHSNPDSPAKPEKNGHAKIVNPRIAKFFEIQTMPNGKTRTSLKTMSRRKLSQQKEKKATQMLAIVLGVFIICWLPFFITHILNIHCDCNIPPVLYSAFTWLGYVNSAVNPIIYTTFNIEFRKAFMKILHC

The pIC50 is −log10 of the IC50, conventionally taken in molar units. For the molecule `COc1ccc2[nH]cc(CCCCN3CCN(c4ccccc4)CC3)c2c1`, the pIC50 is 7.49 in experiment [1] and 7.70 in experiment [2].

Turning to `COC(=O)c1ccc2[nH]cc(CCCCN3CCC(c4ccccc4)CC3)c2c1`, the pIC50 was 6.95 in experiment [1] and 7.70 in experiment [2]. For `Oc1ccc2[nH]cc(CCCCN3CCN(c4ccccc4)CC3)c2c1` the same measures were 8.38 and 9.10. Regarding `COc1ccc2[nH]cc(CCCCN3CC=C(c4ccccc4)CC3)c2c1`, the pIC50 in experiment [2] was 7.70. Regarding `N#Cc1ccccc1N1CCN(CCCCc2c[nH]c3ccc(C(N)=O)cc23)CC1`, the pIC50 in experiment [1] is 8.21; in experiment [2], 9.70.

With `COc1ccc2[nH]cc(CCCCN3CCN(c4ccc(OC)c(OC)c4)CC3)c2c1`, the pIC50 in experiment [1] was 7.00; in experiment [2] it was 8.00. On to `COc1ccc2[nH]cc(CCCCN3CCN(c4cc(C)c(OC)c(C)c4)CC3)c2c1`, for which the pIC50 in experiment [1] is less than 7.00; in experiment [2] it was 7.22.

Consider `COc1ccc(N2CCN(CCCCc3c[nH]c4ccc(OC(C)=O)cc34)CC2)cc1`, for which the figures for the pIC50 in experiment [1] and in experiment [2] were less than 7.00 and 9.30, respectively. For `O=C(O)c1ccc2[nH]cc(CCCCN3CCC(c4ccccc4)CC3)c2c1` the same measures were 6.00 and 7.00. For `COc1ccc2[nH]cc(CCCCN3CCN(c4ccc5c(c4)CCO5)CC3)c2c1` the same measures were less than 7.00 and 9.40. Turning to `NC(=O)c1ccc2[nH]cc(CCCCN3CCN(c4ccc(O)cc4)CC3)c2c1`, the pIC50 was 6.81 in experiment [1] and 9.70 in experiment [2]. The matching figures for `Oc1ccc2[nH]cc(CCCCN3CCC(c4ccccc4)CC3)c2c1`: 7.10 and 9.00. The matching figures for `CCOc1ccc(N2CCN(CCCCc3c[nH]c4ccc(OC)cc34)CC2)cc1`: less than 7.00 and 9.10. With `COCCOc1ccc(N2CCN(CCCCc3c[nH]c4ccc(OC)cc34)CC2)cc1`, the pIC50 in experiment [2] was 8.70. Consider `NC(=O)c1ccc2[nH]cc(CCCCN3CCN(c4ccccc4)CC3)c2c1`, for which the pIC50 is 8.15 in experiment [1] and 10.00 in experiment [2]. In turn, `COc1ccc2[nH]cc(CCCCN3CCN(c4ccc(O[Si](C)(C)C(C)(C)C)cc4)CC3)c2c1` showed a pIC50 in experiment [2] of 7.15. `COc1ccc2[nH]cc(CCCCN3CCN(c4ccc(OCc5ccccc5)cc4)CC3)c2c1`: the pIC50 in experiment [1] is 6.66; in experiment [2], 7.52. The matching figures for `N#Cc1c(F)cccc1N1CCN(CCCCc2c[nH]c3ccc(C(N)=O)cc23)CC1`: 8.30 and 11.00. For `COc1ccc2[nH]cc(CCCCN3CCN(c4cc(OC)c(OC)c(OC)c4)CC3)c2c1`, the negative-log IC50 (pIC50) in experiment [1] is less than 7.00; in experiment [2] it was 6.48. For `COc1ccc2[nH]cc(CCCCN3CCN(c4ccc5c(c4)OCCO5)CC3)c2c1` the same measures were 6.92 and 9.30. For `COc1ccc2[nH]cc(CCCCN3CC=C(c4ccc(O)cc4)CC3)c2c1` the same measures were approximately 7.00 and 9.40. For `COc1ccc2[nH]cc(CCCCN3CC=C(c4ccc5c(c4)OCO5)CC3)c2c1` the same measures were less than 7.00 and 9.40. Consider `COC(=O)c1ccc2[nH]cc(CCCCN3CCN(c4ccccc4)CC3)c2c1`, for which the pIC50 in experiment [1] is 7.51; in experiment [2], 7.40. For `Oc1ccc2[nH]cc(CCCCN3CC=C(c4ccccc4)CC3)c2c1` [ROXINDOLE] the same measures were 8.25 and 9.10.

Take `COc1ccc(C2=CCN(CCCCc3c[nH]c4ccc(OC)cc34)CC2)cc1`: the pIC50 in experiment [1] was less than 7.00; in experiment [2] it was 9.22. Regarding `NC(=O)c1ccc2[nH]cc(CCCCN3CCC(c4ccccc4)CC3)c2c1`, the pIC50 is 7.77 in experiment [1] and 10.00 in experiment [2]. The matching figures for `NC(=O)c1ccc2[nH]cc(CCCCN3CCN(c4ccc5c(c4)OCCO5)CC3)c2c1`: 7.40 and 9.70.

`COc1ccc2[nH]cc(CCCCN3CCN(c4ccc5c(c4)OCO5)CC3)c2c1`: the figures for the pIC50 in experiment [1] and in experiment [2] were 7.00 and 8.40, respectively. For `O=C(O)c1ccc2[nH]cc(CCCCN3CCN(c4ccccc4)CC3)c2c1` the same measures were less than 7.00 and 7.40. The matching figures for `COc1ccccc1N1CCN(CCCCc2c[nH]c3ccc(C(N)=O)cc23)CC1`: 8.92 and 10.00. For `COc1c(Cl)cc(N2CCN(CCCCc3c[nH]c4ccc(C(N)=O)cc34)CC2)cc1Cl` the same measures were less than 7.00 and 9.15. As for `COc1ccc2[nH]cc(CCCCN3CCN(c4ccc(NC(C)=O)cc4)CC3)c2c1`, the pIC50 was less than 7.00 in experiment [1] and 8.52 in experiment [2]. The matching figures for `COc1ccc(N2CCN(CCCCc3c[nH]c4ccc(OC5CCCC5)cc34)CC2)cc1`: less than 7.00 and 7.05. For `CCOCCOCCOc1cccc(N2CCN(CCCCc3c[nH]c4ccc(C(N)=O)cc34)CC2)c1C#N` the same measures were 7.55 and 9.05.

On to `COc1ccc(N2CCN(CCCCc3c[nH]c4ccc(C(N)=O)cc34)CC2)c(OC)c1`, for which the values for the pIC50 in experiment [1] and in experiment [2] were 7.00 and 10.15, respectively.

Turning to `NC(=O)c1ccc2[nH]cc(CCCCN3CCN(c4ccccc4C(N)=O)CC3)c2c1`, the pIC50 in experiment [1] is 7.01; in experiment [2], 9.52.

Regarding `COc1ccc2[nH]cc(CCCCN3CCN(c4ccc(OC(C)=O)cc4)CC3)c2c1`, the pIC50 was less than 7.00 in experiment [1] and 9.00 in experiment [2]. For `COc1ccc(N2CCN(CCCCc3c[nH]c4ccc(OCc5ccccc5)cc34)CC2)cc1` the same measures were less than 7.00 and 7.47. For `CC(=O)Nc1ccc(N2CCN(CCCCc3c[nH]c4ccc(C(N)=O)cc34)CC2)cc1` the same measures were less than 7.00 and 10.00. For `CCCCCOc1ccc2[nH]cc(CCCCN3CCN(c4ccc(OC)cc4)CC3)c2c1` the same measures were less than 7.00 and 6.70. `NC(=O)c1ccc2[nH]cc(CCCCN3CCN(c4ccc5c(c4)CCO5)CC3)c2c1`: the pIC50 was less than 7.00 in experiment [1] and 9.30 in experiment [2]. `CCOc1ccc2[nH]cc(CCCCN3CCN(c4ccc(OC)cc4)CC3)c2c1`: the values for the pIC50 in experiment [1] and in experiment [2] were 6.52 and 8.70, respectively. As to `COc1ccc2[nH]cc(CCCCN3CCN(c4ccc(OC(=O)C(C)(C)C)cc4)CC3)c2c1`, the pIC50 in experiment [2] was 7.62. Regarding `COC(=O)c1ccc2[nH]cc(CCCCN3CCN(c4ccc(OC)cc4)CC3)c2c1`, the pIC50 in experiment [1] is less than 7.00; in experiment [2], 8.10. For `COc1ccc2[nH]cc(CCCCN3CCN(c4ccc(O)cc4)CC3)c2c1` the same measures were 7.28 and 8.70. The matching figures for `COc1ccc2[nH]cc(CCCCN3CCN(c4ccc5c(c4)CCCO5)CC3)c2c1`: less than 7.00 and 8.70.

Values taken from ChEMBL document CHEMBL1138746, “Indolebutylamines as selective 5-HT(1A) agonists” (J Med Chem, 2004).
